# Data as given in ChEMBL document CHEMBL2176929, “Hepatoprotective iridoid glycosides from the roots of Rehmannia glutinosa” (J Nat Prod, 2012).
# Experiments:
# [1] = Hepatoprotective activity in human HL7702 cells assessed as inhibition of D-galactosamine-induced cell damage at 10 uM preincubated for 1 hr prior to D-galactosamine challenge measured after 24 hrs by MTT assay relative to untreated control; type: functional; conditions: L02
# How it was run: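 HL-7702 cells, 2 × 10^4 per well in RPMI 1640 with 10% FCS and penicillin/streptomycin, precultured 24 h at 37 °C in 5% CO2. Pretreated 1 h with samples (10 μM) or bicyclol (10 μM, positive control) in fresh medium, then given 25 mM D-galactosamine for 24 h. Medium removed, 0.5 mg/mL MTT for 4 h, formazan dissolved in DMSO, OD read at 492 nm. Inhibition (%) calculated by formula. Mean ± SD, n = 3 (normal/control n = 6).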
# L02 = assay: Hepatoprotective activity in D-galactosamine-treated human HL7702 cells assessed as survival rate at 10 uM preincubated for 1 hr prior to D-galactosamine challenge measured after 24 hrs by MTT assay relative to normal cell; type: functional; conditions: read-out: Survival
# How it was run: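 HL-7702 cells, 2 × 10^4 per well in RPMI 1640 with 10% fetal calf serum, penicillin and streptomycin, precultured 24 h at 37 °C, 5% CO2. Test samples added in fresh medium for 1 h, then 25 mM D-galactosamine for 24 h. MTT 0.5 mg/mL, 4 h; formazan dissolved in DMSO, OD at 492 nm. Bicyclol 10 μM positive control; means ± SD, n = 3.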
# A549 = assay: Cytotoxicity against human A549 cells after 4 days by MTT assay; type: functional, cell-based; conditions: A549, 96 h
# Bel-7402 = assay: Cytotoxicity against human Bel7402 cells after 4 days by MTT assay; type: functional, cell-based; conditions: Bel-7402, 96 h
# A2780 = assay: Cytotoxicity against human A2780 cells after 4 days by MTT assay; type: functional, cell-based; conditions: A2780, 96 h
# BGC-823 = assay: Cytotoxicity against human BGC823 cells after 4 days by MTT assay; type: functional, cell-based; conditions: BGC-823, 96 h
# HCT-8 = assay: Cytotoxicity against human HCT8 cells after 4 days by MTT assay; type: functional, cell-based; conditions: HCT-8, 96 h
SMILES,inhibition at 10 µM [1],viability at 10 µM (L02),IC50 (A549),IC50 (Bel-7402),IC50 (A2780),IC50 (BGC-823),IC50 (HCT-8)
COC(=O)c1cc(OC)c2c(c1-c1c(CO)cc(OC)c3c1OCO3)OCO2 [BICYCLOL],16.7%,63.6%,,,,,
C[C@]1(O)C[C@@H](OC(=O)/C=C/c2ccccc2)[C@@H]2C=CO[C@@H](O[C@@H]3O[C@H](CO)[C@@H](O)[C@H](O)[C@H]3O)[C@@H]21 [REHMAGLUTOSIDE A],,,> 10 µM,> 10 µM,> 10 µM,> 10 µM,> 10 µM
COc1cc(C(=O)O[C@@H]2C[C@](C)(O)[C@H]3[C@H](O[C@@H]4O[C@H](CO)[C@@H](O)[C@H](O)[C@H]4O)OC=C[C@H]32)ccc1O[C@@H]1O[C@H](CO)[C@@H](O)[C@H](O)[C@H]1O [REHMAGLUTOSIDE B],,,> 10 µM,> 10 µM,> 10 µM,> 10 µM,> 10 µM
COc1cc(C(=O)O[C@@H]2C[C@](C)(O)[C@H]3[C@H](O[C@@H]4O[C@H](CO)[C@@H](O)[C@H](O)[C@H]4O)OC=C[C@H]32)cc(OC)c1O[C@@H]1O[C@@H](C)[C@H](O)[C@@H](O)[C@H]1O [REHMAGLUTOSIDE C],33.6%,71%,> 10 µM,> 10 µM,> 10 µM,> 10 µM,> 10 µM
C[C@]1(O)C[C@@H](OC(=O)CCc2cc(O)ccn2)[C@@H]2C=CO[C@@H](O[C@@H]3O[C@H](CO)[C@@H](O)[C@H](O)[C@H]3O)[C@@H]21 [REHMAGLUTOSIDE D],,,> 10 µM,> 10 µM,> 10 µM,> 10 µM,> 10 µM
COc1cc([C@@H]2Oc3c(O)cc(/C=C/C(=O)O[C@@H]4C[C@](C)(O)[C@H]5[C@H](O[C@@H]6O[C@H](CO)[C@@H](O)[C@H](O)[C@H]6O)OC=C[C@H]54)cc3[C@H]2CO)ccc1O [REHMAGLUTOSIDE E],,,> 10 µM,> 10 µM,> 10 µM,> 10 µM,> 10 µM
CC(/C=C/[C@@]1(O)C(C)(C)CCC[C@@]1(C)O)=C\C(=O)O[C@@H]1C[C@](C)(O)[C@H]2[C@H](O[C@@H]3O[C@H](CO)[C@@H](O)[C@H](O)[C@H]3O)OC=C[C@H]21 [REHMAGLUTOSIDE F],,,> 10 µM,> 10 µM,> 10 µM,> 10 µM,> 10 µM
CC(/C=C/[C@@]1(O)C(C)(C)C[C@H](O)C[C@@]1(C)O)=C\C(=O)O[C@@H]1C[C@](C)(O)[C@H]2[C@H](O[C@@H]3O[C@H](CO)[C@@H](O)[C@H](O)[C@H]3O)OC=C[C@H]21 [REHMAGLUTOSIDE G],38.7%,73.2%,> 10 µM,> 10 µM,> 10 µM,> 10 µM,> 10 µM
CC(/C=C/[C@@]1(O)C(C)(C)CC[C@@H](O)[C@@]1(C)O)=C\C(=O)O[C@@H]1C[C@](C)(O)[C@H]2[C@H](O[C@@H]3O[C@H](CO)[C@@H](O)[C@H](O)[C@H]3O)OC=C[C@H]21 [REHMAGLUTOSIDE H],,,> 10 µM,> 10 µM,> 10 µM,> 10 µM,> 10 µM
CC(/C=C/[C@@]1(O)C(C)(C)CCC[C@@]1(C)O[C@@H]1O[C@H](CO)[C@@H](O)[C@H](O)[C@H]1O)=C\C(=O)O[C@@H]1C[C@](C)(O)[C@H]2[C@H](O[C@@H]3O[C@H](CO)[C@@H](O)[C@H](O)[C@H]3O)OC=C[C@H]21 [REHMAGLUTOSIDE I],28.2%,68.6%,> 10 µM,> 10 µM,> 10 µM,> 10 µM,> 10 µM
C[C@]1(O)C[C@@H](O)[C@@H]2C=CO[C@@H](O[C@@H]3O[C@H](CO[C@H]4C[C@H]5[C@@H]([C@@H](O[C@@H]6O[C@H](CO)[C@@H](O)[C@H](O)[C@H]6O)O4)[C@](C)(O)C[C@@H]5O)[C@@H](O)[C@H](O)[C@H]3O)[C@@H]21 [REHMAGLUTOSIDE J],25.2%,67.3%,> 10 µM,> 10 µM,> 10 µM,> 10 µM,> 10 µM
C[C@]1(O)C[C@@H](O)[C@@H]2C=CO[C@@H](O[C@@H]3O[C@H](CO[C@@H]4C[C@H]5[C@@H]([C@@H](O[C@@H]6O[C@H](CO)[C@@H](O)[C@H](O)[C@H]6O)O4)[C@](C)(O)C[C@@H]5O)[C@@H](O)[C@H](O)[C@H]3O)[C@@H]21 [REHMAGLUTOSIDE K],35.5%,71.8%,> 10 µM,> 10 µM,> 10 µM,> 10 µM,> 10 µM
